Measured values from ChEMBL document CHEMBL3045703, “Synthesis and insect antifeedant activity of plumbagin derivatives with the amino acid moiety” (2009).

Columns and labels:
Type in all cases: functional
Achaea janata [1] = assay: Antifeedant activity against third instar larvae of Achaea janata in compound treated fresh castor leaves assessed as consumption at 28 +/- 2 degC, relative humidity 65 +/- 5 measured after 6 to 24 hr
How it was run: (§1)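 No-choice leaf-disk test on castor leaf discs; control discs got solvent only. Prestarved third instar larvae reared on fresh castor leaves at 28 ± 2 °C, RH 65 ± 5, 16:8 light/dark. Consumed area tracked at 6, 12 and 24 h and measured with a leaf area meter. Antifeedant index = (C − T)/(C + T) × 100. 10 sets per concentration, each test run in triplicate; mean ± SD.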

Spodoptera litura [2] = assay: Toxicity in third-instar larvae of tobacco caterpillar Spodoptera litura assessed as mortality at 4 ug/insect measured after 4 to 28 days by topical bioassay
Achaea janata [3] = assay: Toxicity in third instar larvae of Achaea janata assessed as mortality at 4 ug/insect measured after 4 to 28 days by topical bioassay
Spodoptera litura [4] = assay: Antifeedant activity against third-instar larvae of tobacco caterpillar Spodoptera litura in compound treated fresh castor leaves assessed as consumption at 28 +/- 2 degC, relative humidity 65 +/- 5 measured after 6 to 24 hr; how it was run: as §1
Achaea janata [5] = assay: Toxicity in third instar larvae of Achaea janata assessed as mortality at 1 ug/insect measured after 4 to 28 days by topical bioassay
Spodoptera litura [6] = assay: Toxicity in third-instar larvae of tobacco caterpillar Spodoptera litura assessed as mortality at 1 ug/insect measured after 4 to 28 days by topical bioassay
Achaea janata [7] = assay: Antifeedant activity against third instar larvae of Achaea janata in compound treated fresh castor leaves assessed as consumption at 0.1% measured after 6 to 24 hr; how it was run: as §1
Spodoptera litura [8] = assay: Antifeedant activity against third-instar larvae of tobacco caterpillar Spodoptera litura in compound treated fresh castor leaves assessed as consumption at 0.1% measured after 6 to 24 hr; how it was run: as §1

Structure (SMILES) | antifeedant EC50 (Achaea janata [1]) | mortality (Spodoptera litura [2]) | mortality (Achaea janata [3]) | Antifeedant EC50 (leaf-consumption) (Spodoptera litura [4]) | mortality (Achaea janata [5]) | mortality (Spodoptera litura [6]) | Activity (Achaea janata [7]) | Activity (Spodoptera litura [8])
COc1cccc2c1C(=O)C(NCCOC(=O)[C@H](CC(C)C)NC(C)=O)=C(C)C2=O | >500 microg/cm2 | 74.2% | <20% | 466.28 microg/cm2 | – | – | – | –
COc1cccc2c1C(=O)C(NCCOC(=O)[C@H](Cc1ccccc1)NC(C)=O)=C(C)C2=O | 51.96 microg/cm2 | <20% | 23.4% | 105.93 microg/cm2 | – | – | – | –
COc1cccc2c1C(=O)C(NCCOC(=O)[C@@H](NC(C)=O)C(C)C)=C(C)C2=O | 104.59 microg/cm2 | 84.5% | 32.6% | >500 microg/cm2 | – | – | – | –
COc1cccc2c1C(=O)C(NCCOC(=O)[C@H](Cc1ccc(O)cc1)NC(C)=O)=C(C)C2=O | 199.45 microg/cm2 | <20% | 24.6% | 461 microg/cm2 | – | – | – | –
COc1cccc2c1C(=O)C(NCCOC(=O)CCCNC(C)=O)=C(C)C2=O | >500 microg/cm2 | <20% | <20% | 247.59 microg/cm2 | – | – | – | –
COc1cccc2c1C(=O)C(NCCOC(=O)c1ccc(NC(C)=O)cc1)=C(C)C2=O | 268.88 microg/cm2 | 63.8% | <20% | 117.25 microg/cm2 | – | – | – | –
COc1cccc2c1C(=O)C(NCCOC(=O)CNC(C)=O)=C(C)C2=O | 69.51 microg/cm2 | <20% | 100% | 36.87 microg/cm2 | – | – | – | –
COc1cccc2c1C(=O)C(NCCOC(=O)[C@H](C)NC(C)=O)=C(C)C2=O | 340.63 microg/cm2 | <20% | <20% | >500 microg/cm2 | – | – | – | –
COc1cccc2c1C(=O)C(NCCOC(=O)[C@H](CS)NC(C)=O)=C(C)C2=O | >500 microg/cm2 | 100% | <20% | >500 microg/cm2 | – | – | – | –
COc1cccc2c1C(=O)C(NCCOC(=O)[C@H](CCSC)NC(C)=O)=C(C)C2=O | 37.37 microg/cm2 | <20% | 100% | 48.47 microg/cm2 | – | – | – | –
CC[C@H](C)[C@H](NC(C)=O)C(=O)OCCNC1=C(C)C(=O)c2cccc(OC)c2C1=O | 292 microg/cm2 | <20% | <20% | >500 microg/cm2 | – | – | – | –
C/C=C(\C)C(=O)O[C@H]1C[C@@H](OC(C)=O)[C@@]2(C(=O)OC)CO[C@H]3[C@@H](O)[C@@](C)([C@]45O[C@@]4(C)[C@@H]4C[C@H]5O[C@@H]5OC=C[C@@]54O)[C@H]4[C@]1(CO[C@]4(O)C(=O)OC)[C@@H]32 [AZADIRACHTIN A] | – | – | – | – | 93.6% | 84% | – | –
CC1=CC(=O)c2c(O)cccc2C1=O [PLUMBAGIN] | – | <20% | <20% | – | – | – | 35.69% | 26%
